From the RNAGym collection of RNA variant scans (doi:10.1126/science.aae0568)
This sample holds only a part of the variants without activity.

B1: tRNA (parent)
chain: GUUCCGUUGGCGUAAUGGUAACGCGUCUCCCUCCUAAGGAGAAGACUGCGGGUUCGAGUCCCGUACGGAACG

Variants of: B1
Assay: yeast fitness relative to wild type (ratio to wild type); higher = fitter; tRNA-Arg(CCU), competitive growth, 37 C, YPD
Outline: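 Gene amplicons from the start population and from each of six end populations were read by 100-nucleotide paired-end sequencing. Those end populations came from pooled Saccharomyces cerevisiae strains carrying tRNA-Arg(CCU) gene variants at the native locus, competed in YPD at 37°C for 24 hours. Fitness relative to wild type was worked out from changes in genotype frequencies. Genotypes needed ≥ 100 starting reads, and estimates < 0.5 were set to 0.5.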
Variant A14C U64C has a yeast fitness of 0.935. Work on A15C G48A A57G yielded a yeast fitness of 0.536. Variant C4G U28C C66U has a yeast fitness of 0.524. With C30G A37U C61U the yeast fitness was ≤ 0.5. With C4U G48C A70U the yeast fitness was 0.542. For U3C G18C C31G C61A, the yeast fitness was 0.535. For A15U U19A C24A C34U A40C, the yeast fitness was ≤ 0.5. With A43G A70C the yeast fitness was 1.02. For A14G U19C, the yeast fitness was 0.919. With C11G C29A U54A A57U the yeast fitness was ≤ 0.5. G17C C22A C31G C55G A70U showed a yeast fitness of 0.527. C30U A43U U64C gave a yeast fitness of 0.707. With U2G C4U C11G G18C U32C C34U A45U A70U the yeast fitness was ≤ 0.5. Work on C22A C24G A36G G39C C55U C66U yielded a yeast fitness of 0.513. For U2C A40G U54A, the yeast fitness was ≤ 0.5. Variant C5G C62A has a yeast fitness of 0.697. With C22G A45C A57U C62A the yeast fitness was 0.716. Variant C33A C55G has a yeast fitness of 0.564. With C27U C33U the yeast fitness was 0.664. In the case of G17A C30A C66U A70G, the yeast fitness is reported as ≤ 0.5. For U16C C30U G41C, the yeast fitness was ≤ 0.5. For C29G A36U A65U, the yeast fitness was ≤ 0.5. In the case of A21U C46U C55A G56C, the yeast fitness is reported as ≤ 0.5. G12C A43U gave a yeast fitness of 0.892. In the case of U19A C31G A70U, the yeast fitness is reported as 0.919. For A21G C30A C31U A57G A65U A69U, the yeast fitness was ≤ 0.5. For C4A U19A C27U, the yeast fitness was 0.562. With A15U U47G A57C the yeast fitness was ≤ 0.5. In the case of U7A U16C G17A C34G A45C G52C, the yeast fitness is reported as ≤ 0.5. With G18A G41C U54A G63A the yeast fitness was ≤ 0.5. In the case of G9A C11A G58C, the yeast fitness is reported as ≤ 0.5. C27U G63A showed a yeast fitness of 0.867. With A15U C49G G68C the yeast fitness was ≤ 0.5. Variant G51U A69C has a yeast fitness of 0.824. With C5A C27G C30U U32C A36G A37U G67A the yeast fitness was ≤ 0.5. For G10C A14C G23U C31A C33G, the yeast fitness was 0.512. Work on U8A C11G C34G yielded a yeast fitness of 0.624. Work on A37C U47G yielded a yeast fitness of 0.573. Work on A14G G38C yielded a yeast fitness of 0.787. In the case of U16A C60G C61G G68C, the yeast fitness is reported as ≤ 0.5. With G6A A40C G41C G68C the yeast fitness was ≤ 0.5. Work on G12A U64C yielded a yeast fitness of 0.921. Variant G6A has a yeast fitness of 0.965. In the case of U3C U13C G17A C24U G52A, the yeast fitness is reported as ≤ 0.5. For C5A C30U G41C, the yeast fitness was ≤ 0.5. With G63C A65U A70U the yeast fitness was 0.558. With C4G C11G C49U C60U the yeast fitness was ≤ 0.5. With C11U A45U G58C A69C the yeast fitness was ≤ 0.5. With C49U G63A the yeast fitness was 0.908. For C5U A15G C22U A37U A65C, the yeast fitness was ≤ 0.5. Variant A57C A65U has a yeast fitness of 0.606. For C22G C34U C66U, the yeast fitness was ≤ 0.5. With C4U C24G A37G the yeast fitness was 0.567. For U19G A20U C30U G48A A70U, the yeast fitness was ≤ 0.5. C5A G48C gave a yeast fitness of 0.953. In the case of U3G A21C G51A, the yeast fitness is reported as 0.605. Variant C11A G63A has a yeast fitness of 0.681. With C27G U35A G52A A57G A69U A70U the yeast fitness was ≤ 0.5. With C4U G39A A42G G67A the yeast fitness was ≤ 0.5. For C11U G39C C62U G63C, the yeast fitness was ≤ 0.5. For U16C A57U, the yeast fitness was 0.686. In the case of C5G U16A C33A A43C, the yeast fitness is reported as ≤ 0.5. For A21G C61U A70U, the yeast fitness was 0.776. In the case of G23A A42G, the yeast fitness is reported as 0.747. C29G A40G gave a yeast fitness of 0.648. With U26A G39A G41C U54C the yeast fitness was ≤ 0.5. For C31G A65C, the yeast fitness was 0.691. With C5A G23C G41C G50C the yeast fitness was ≤ 0.5. For C5U A14U G17C A36U, the yeast fitness was ≤ 0.5. With A20U U47A A70C the yeast fitness was 0.536. Variant G10C U26A C33U U53C has a yeast fitness of 0.576. A43U G56A A70U showed a yeast fitness of 0.948. With A15C G39A A65G A70U the yeast fitness was ≤ 0.5. In the case of C29A C30U C33G C46U, the yeast fitness is reported as ≤ 0.5. With U8G G10C U13G C55G U59A the yeast fitness was ≤ 0.5. With A20G A40G G50C A65G C66U the yeast fitness was ≤ 0.5. For C4U A45U C66G, the yeast fitness was 0.598. For A15U C27G U28C C62G, the yeast fitness was 0.534. Variant C49A G67C has a yeast fitness of 0.825. With U2G C4A C22U U28G A42U G68U the yeast fitness was ≤ 0.5. For C4A U13A G50A, the yeast fitness was 0.613. For A14U A20C C22G C31G U47A, the yeast fitness was ≤ 0.5. In the case of C49G U53A C66U, the yeast fitness is reported as ≤ 0.5. For U2A C34G A36G A43U, the yeast fitness was ≤ 0.5.
